Reference: ChEMBL document CHEMBL1124369, “Pyrido[3,4-e]-1,2,4-triazines and related heterocycles as potential antifungal agents” (1989)
≈ marks a conversion by molar mass, not a printed value.

Tests used:
Aspergillus niger [1] = assay: Antifungal activity against Aspergillus niger; format: functional
In short: (§1)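 Agar dilution MIC. Twofold serial drug dilutions in yeast nitrogen base medium with 1% dextrose, 0.15% asparagine and 1.5% agar. Agar surfaces inoculated using a Steers multiple inocula replicator, then incubated at 35 °C for 24-48 h. MIC was recorded as the lowest concentration inhibiting visible growth. Amphotericin B, miconazole and nystatin served as controls.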

Candida albicans [2] = assay: Antifungal activity against Candida albicans; format: functional; in short: as §1
Candida tropicalis [3] = assay: Antifungal activity against Candida tropicalis; format: functional; in short: as §1
Trichophyton benhamiae [4] = assay: Antifungal activity against Trichophyton mentagrophytes; Range is 64-128; format: functional, trychophyton mentagrophytes; in short: as §1
Kluyveromyces marxianus [5] = assay: Antifungal activity against Candida pseudotropicalis; format: functional; in short: as §1
Candida parapsilosis = assay: Antifungal activity against Candida parapsilosis; format: functional; details: Lodderomyces parapsilosis; in short: as §1
Trichophyton rubrum [6] = assay: Antifungal activity against Trichophyton rubrum; Range is 32-128; format: functional; in short: as §1
Kluyveromyces marxianus [7] = assay: Antifungal activity against Candida pseudotropicalis; Range is 4-8; format: functional; in short: as §1
Candida albicans [8] = assay: Antifungal activity against Candida albicans; Range is 4-8; format: functional; in short: as §1
Trichophyton benhamiae [9] = assay: Antifungal activity against Trichophyton mentagrophytes; Range is 4-8; format: functional, trychophyton mentagrophytes; in short: as §1
Candida tropicalis [10] = assay: Antifungal activity against Candida tropicalis; Range is 4-8; format: functional; in short: as §1
Trichophyton rubrum [11] = assay: Antifungal activity against Trichophyton rubrum; format: functional; in short: as §1
Trichophyton rubrum [12] = assay: Antifungal activity against Trichophyton rubrum; Range is 64-128; format: functional
Candida tropicalis [13] = assay: Antifungal activity against Candida tropicalis; Range is 64-128; format: functional; in short: as §1
Candida albicans [14] = assay: Antifungal activity against Candida stellatoidea; format: functional; in short: as §1
Aspergillus niger [15] = assay: Antifungal activity against Aspergillus niger; Range is 16-128; format: functional; in short: as §1
Diutina rugosa = assay: Antifungal activity against Candida rugosa; format: functional; in short: as §1
Trichophyton benhamiae [16] = assay: Antifungal activity against Trichophyton mentagrophytes; format: functional, trychophyton mentagrophytes; in short: as §1
Kluyveromyces marxianus [17] = assay: Antifungal activity against Candida pseudotropicalis; Range is 1-32; format: functional; in short: as §1
Trichophyton benhamiae [18] = assay: Antifungal activity against Trichophyton mentagrophytes; Range is 16-32; format: functional, trychophyton mentagrophytes
Candida tropicalis [19] = assay: Antifungal activity against Candida tropicalis; Range is 32-64; format: functional; in short: as §1
Aspergillus niger [20] = assay: Antifungal activity against Aspergillus niger; Range is 32-64; format: functional; in short: as §1
Candida albicans [21] = assay: Antifungal activity against Candida albicans; Range is 16-64; format: functional; in short: as §1
Mucor fragilis = assay: Antifungal activity against Mucor fragilis; format: functional; in short: as §1
Trichophyton rubrum [22] = assay: Antifungal activity against Trichophyton rubrum; Range is 4-16; format: functional; in short: as §1
Candida albicans [23] = assay: microbe, parasite or virus in culture
Candida tropicalis [24] = assay: Antifungal activity against Candida tropicalis; Range is 0.25-0.5; format: functional

| MIC (Aspergillus niger [1]) | MIC (Candida albicans [2]) | MIC (Kluyveromyces marxianus [5]) | MIC (Candida parapsilosis) | MIC (Trichophyton rubrum [11]) | MIC (Candida albicans [14]) | MIC (Diutina rugosa) | MIC (Trichophyton benhamiae [16]) | Structure (SMILES) | other results |
| --- | --- | --- | --- | --- | --- | --- | --- | --- | --- |
| 128 mg/L (≈ 411 µM) | 128 mg/L (≈ 411 µM) | 128 mg/L (≈ 411 µM) | 128 mg/L (≈ 411 µM) | – | – | – | – | CC(=O)Nc1c(C)nc(C)c2nc(-c3ccc(F)cc3)nnc12 | MIC (Candida tropicalis [3]): 128 mg/L (≈ 411 µM); MIC (Trichophyton benhamiae [4]): 64 mg/L (≈ 206 µM); MIC (Trichophyton rubrum [6]): 32 mg/L (≈ 103 µM) |
| 128 mg/L (≈ 882 µM) | 128 mg/L (≈ 882 µM) | 128 mg/L (≈ 882 µM) | 128 mg/L (≈ 882 µM) | – | – | – | – | Cc1nnc2ccccc2n1 | MIC (Trichophyton rubrum [12]): 64 mg/L (≈ 441 µM); MIC (Candida tropicalis [13]): 64 mg/L (≈ 441 µM); MIC (Trichophyton benhamiae [4]): 64 mg/L (≈ 441 µM) |
| – | 128 mg/L (≈ 566 µM) | 128 mg/L (≈ 566 µM) | – | > 128 mg/L | 128 mg/L (≈ 566 µM) | 128 mg/L (≈ 566 µM) | 32 mg/L (≈ 141 µM) | Fc1ccc(-c2nnc3ncccc3n2)cc1 | MIC (Aspergillus niger [15]): 16 mg/L (≈ 70.7 µM); MIC (Candida tropicalis [3]): 128 mg/L (≈ 566 µM) |
| 128 mg/L (≈ 507 µM) | 128 mg/L (≈ 507 µM) | – | 128 mg/L (≈ 507 µM) | 32 mg/L (≈ 127 µM) | – | – | – | CCC1(Cc2ccccc2)N=Nc2ccncc2N1 (stereo unspecified) | MIC (Kluyveromyces marxianus [17]): 1 mg/L (≈ 3.96 µM); MIC (Trichophyton benhamiae [18]): 16 mg/L (≈ 63.4 µM); MIC (Candida tropicalis [19]): 32 mg/L (≈ 127 µM) |

Continued, compound first:

| Structure (SMILES) | MIC (Aspergillus niger [1]) | MIC (Candida albicans [2]) | MIC (Kluyveromyces marxianus [5]) | MIC (Candida parapsilosis) | MIC (Trichophyton rubrum [11]) | MIC (Candida albicans [14]) | MIC (Diutina rugosa) | MIC (Trichophyton benhamiae [16]) | other results |
| --- | --- | --- | --- | --- | --- | --- | --- | --- | --- |
| Cc1cc2nncnc2c(C)n1 | 32 mg/L (≈ 200 µM) | – | – | 16 mg/L (≈ 99.9 µM) | 4 mg/L (≈ 25 µM) | – | – | – | MIC (Kluyveromyces marxianus [7]): 4 mg/L (≈ 25 µM); MIC (Candida albicans [8]): 4 mg/L (≈ 25 µM); MIC (Trichophyton benhamiae [9]): 4 mg/L (≈ 25 µM); MIC (Candida tropicalis [10]): 4 mg/L (≈ 25 µM) |
| c1cc2nnc(C3CCCCC3)nc2cn1 | – | – | 32 mg/L (≈ 149 µM) | 64 mg/L (≈ 299 µM) | – | 32 mg/L (≈ 149 µM) | 32 mg/L (≈ 149 µM) | 16 mg/L (≈ 74.7 µM) | MIC (Aspergillus niger [20]): 32 mg/L (≈ 149 µM); MIC (Candida albicans [21]): 16 mg/L (≈ 74.7 µM); MIC (Mucor fragilis): 64 mg/L (≈ 299 µM); MIC (Candida tropicalis [19]): 32 mg/L (≈ 149 µM); MIC (Trichophyton rubrum [22]): 4 mg/L (≈ 18.7 µM) |
| C[C@@H]1[C@H](O)[C@@H](C)/C=C/C=C/C=C/C=C/C=C/C=C/C=C/[C@H](O[C@@H]2O[C@H](C)[C@@H](O)[C@H](N)[C@@H]2O)C[C@@H]2O[C@](O)(C[C@@H](O)C[C@@H](O)[C@H](O)CC[C@@H](O)C[C@@H](O)CC(=O)O[C@H]1C)C[C@H](O)[C@H]2C(=O)O [AMPHOTERICIN B] | 0.5 mg/L (≈ 0.541 µM) | – | 0.5 mg/L (≈ 0.541 µM) | 0.5 mg/L (≈ 0.541 µM) | 0.5 mg/L (≈ 0.541 µM) | > 128 mg/L | > 128 mg/L | 1 mg/L (≈ 1.08 µM) | MIC (Candida albicans [23]): 0.25 mg/L (≈ 0.271 µM); MIC (Candida tropicalis [24]): 0.25 mg/L (≈ 0.271 µM); MIC (Mucor fragilis): 0.25 mg/L (≈ 0.271 µM) |
